According to ChEMBL document CHEMBL4842367, “Strategies toward Discovery of Potent and Orally Bioavailable Proteolysis Targeting Chimera Degraders of Androgen Receptor for the Treatment of Prostate Cancer” (J Med Chem, 2021):
The source made the active and inactive calls. The calls are words filed in the database; no cut-off is given here.

Assays:
VCaP [1] = experiment: Growth inhibition of human VCaP cells assessed as cell viability measured after 4 days in presence of R1881 by WST-8 assay; format: functional, cell-based; conditions: 96 h
Outline: (§1)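 LNCaP and VCaP cells exposed to compounds for 4 days in charcoal-stripped medium containing 0.1 nM R1881; viability read by WST-8 assay.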

LNCaP = experiment: Growth inhibition of human LNCaP cells assessed as cell viability measured after 4 days in presence of R1881 by WST-8 assay; format: functional, cell-based; conditions: 96 h; outline: as §1
[2] = Plasma concentration in CB17 SCID mouse at 10 mg/kg, po measured after 3 hr by LC-MS/MS analysis; format: ADME, organism-based
Outline: (§2)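 Single oral gavage at 10 mg/kg in 100% PEG200 to non-tumor-bearing male mice; three mice per time point, blood collected at 1, 3 and 6 h, plasma obtained by centrifugation and measured by LC–MS/MS; reported as mean ± SD.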

[3] = molecular target: T1, Protein cereblon/Androgen receptor (Homo sapiens, UniProt P10275+Q96SW2); experiment: Protac activity at CRBN/AR in human VCAP cells assessed as induction of AR degradation at 1 uM by western blot analysis relative to control; format: cell-based; conditions: time 24.0 hrs
Target sequence in this assay (P10275 whole entry, looked up): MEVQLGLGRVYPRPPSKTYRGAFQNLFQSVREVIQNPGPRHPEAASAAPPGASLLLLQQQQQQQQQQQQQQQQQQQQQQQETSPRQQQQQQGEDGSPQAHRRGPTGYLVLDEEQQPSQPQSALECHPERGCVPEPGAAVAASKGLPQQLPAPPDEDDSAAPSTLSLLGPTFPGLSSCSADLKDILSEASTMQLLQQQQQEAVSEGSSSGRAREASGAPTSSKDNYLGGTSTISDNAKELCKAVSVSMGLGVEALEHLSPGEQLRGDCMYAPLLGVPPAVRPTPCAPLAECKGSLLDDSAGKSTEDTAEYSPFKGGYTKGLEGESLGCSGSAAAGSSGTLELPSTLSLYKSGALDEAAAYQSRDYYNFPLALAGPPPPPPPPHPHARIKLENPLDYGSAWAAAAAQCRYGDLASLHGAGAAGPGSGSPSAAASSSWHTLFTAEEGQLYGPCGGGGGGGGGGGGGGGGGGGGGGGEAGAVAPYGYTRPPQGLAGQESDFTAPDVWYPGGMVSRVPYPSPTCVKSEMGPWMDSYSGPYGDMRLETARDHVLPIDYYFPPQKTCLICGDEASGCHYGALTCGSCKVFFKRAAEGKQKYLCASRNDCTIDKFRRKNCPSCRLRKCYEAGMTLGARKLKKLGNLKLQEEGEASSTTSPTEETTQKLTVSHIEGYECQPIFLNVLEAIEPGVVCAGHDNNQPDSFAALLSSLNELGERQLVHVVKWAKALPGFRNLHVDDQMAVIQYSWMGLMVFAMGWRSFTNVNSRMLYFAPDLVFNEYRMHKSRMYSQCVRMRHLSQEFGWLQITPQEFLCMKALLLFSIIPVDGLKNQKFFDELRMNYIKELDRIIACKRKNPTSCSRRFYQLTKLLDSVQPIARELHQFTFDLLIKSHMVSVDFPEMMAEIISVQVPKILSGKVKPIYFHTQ
Target sequence in this assay (Q96SW2 whole entry, looked up): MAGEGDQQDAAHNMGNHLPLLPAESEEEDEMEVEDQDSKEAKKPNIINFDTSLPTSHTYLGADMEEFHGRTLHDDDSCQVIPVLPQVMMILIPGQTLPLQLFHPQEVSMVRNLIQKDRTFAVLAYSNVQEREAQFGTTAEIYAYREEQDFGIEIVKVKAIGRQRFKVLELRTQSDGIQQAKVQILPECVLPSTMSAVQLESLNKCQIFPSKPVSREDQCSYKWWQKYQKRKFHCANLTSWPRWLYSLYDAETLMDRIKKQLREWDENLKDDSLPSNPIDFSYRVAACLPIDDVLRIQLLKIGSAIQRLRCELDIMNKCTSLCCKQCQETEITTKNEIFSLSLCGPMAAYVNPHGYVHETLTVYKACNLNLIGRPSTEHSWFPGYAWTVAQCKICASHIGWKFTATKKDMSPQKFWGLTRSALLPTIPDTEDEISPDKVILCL

[4] = molecular target: T1, Protein cereblon/Androgen receptor; experiment: Protac activity at CRBN/AR in human VCaP cells assessed as induction of AR degradation at 0.1 uM measured after 24 hrs by western blot analysis relative to control; format: cell-based
Target sequence in this assay (P10275 whole entry, looked up): as the sequence (P10275 whole entry, looked up) above
Target sequence in this assay (Q96SW2 whole entry, looked up): as the sequence (Q96SW2 whole entry, looked up) above

[5] = Plasma concentration in CB17 SCID mouse at 10 mg/kg, po measured after 1 hr by LC-MS/MS analysis; format: ADME, organism-based; outline: as §2
[6] = molecular target: T1, Protein cereblon/Androgen receptor; experiment: Protac activity at CRBN/AR in human VCaP cells assessed as induction of AR degradation at 0.01 uM measured after 24 hrs by western blot analysis relative to control; format: cell-based
Outline: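 VCaP cells treated 24 h at 1, 10, 100 and 1000 nM; lysed in RIPA with protease/phosphatase inhibitors, run on 4–12% SDS-PAGE, blotted to PVDF. AR bands background-subtracted and normalized to loading control; degradation relative to DMSO, average of three independent experiments.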
Target sequence in this assay (P10275 whole entry, looked up): as the sequence (P10275 whole entry, looked up) above
Target sequence in this assay (Q96SW2 whole entry, looked up): as the sequence (Q96SW2 whole entry, looked up) above

[7] = Plasma concentration in CB17 SCID mouse at 10 mg/kg, po measured after 6 hr by LC-MS/MS analysis; format: ADME, organism-based; outline: as §2
[8] = molecular target: T1, Protein cereblon/Androgen receptor; experiment: Protac activity at CRBN/AR in human VCaP cells assessed as induction of AR degradation at 0.001 uM measured after 24 hrs by western blot analysis relative to control; format: cell-based
Target sequence in this assay (P10275 whole entry, looked up): as the sequence (P10275 whole entry, looked up) above
Target sequence in this assay (Q96SW2 whole entry, looked up): as the sequence (Q96SW2 whole entry, looked up) above

VCaP [9] = experiment: Antitumor activity against human VCaP cells xenografted in SCID mouse assessed as tumor growth inhibition at 40 mg/kg, po measured on day 21 relative to control; format: functional; conditions: 504 h, read-out: TGI
Outline: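 Male CB17 SCID mice implanted s.c. with 5 × 10⁶ VCaP cells in Matrigel; at average tumor volume 150 mm³, size-matched and randomized, seven per group. Oral gavage daily for 21 days in 100% PEG200. Tumors measured 2–3 times weekly, volume = length × width²/2; TGI (%) = (Vc − Vt)/(Vc − Vo) × 100 using group medians at start and end.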

[10] = Half life in ICR mouse at 2 mg/kg, iv measured up to 24 hrs by LC-MS/MS analysis; format: ADME, organism-based; conditions: in vivo
Outline: (§3)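 Male ICR mice received a single tail-vein IV bolus in 5% DMSO/10% solutol/85% saline at 5 mL/kg. Blood was taken at 0.083, 0.25, 0.5, 1, 2, 4, 6, 8 and 24 h, with n = 3 per time point and each mouse sampled once. Plasma supernatant was diluted three times with water and analysed by LC-MS/MS, and terminal T1/2 was derived noncompartmentally.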

[11] = Oral bioavailability in ICR mouse at 5 mg/kg measured up to 24 hrs by LC-MS/MS analysis; format: ADME, organism-based; conditions: in vivo
Outline: (§4)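 Male ICR mice, single oral gavage (3 or 5 mg/kg) in 5% DMSO/10% solutol/85% saline, three mice per group. Separate IV tail-vein bolus group (1 or 2 mg/kg) in the same vehicle. Blood sampled at 0.083–24 h, one sample per mouse, plasma diluted threefold and analysed by LC–MS/MS; noncompartmental parameters.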

Mus musculus [12] = experiment: Reduction in AR protein level in tumor of human VCaP cells xenografted in SCID mouse at 20 mg/kg, po single dose measured after 24 hrs by Western blot analysis; format: functional, organism-based
Outline: (§5)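 SCID mice bearing VCaP xenografts given one oral dose of 20 mg/kg; tumors harvested at 6 and 24 h after dosing and AR protein measured by Western blot with GAPDH loading control.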

[13] = Plasma concentration in human VCaP cells xenografted in SCID mouse at 20 mg/kg, po single dose measured after 24 hrs by LC-MS/MS analysis; format: ADME, organism-based
Outline: (§6)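 Single oral gavage, 20 mg/kg in 100% PEG200, to male SCID mice bearing one VCaP tumor each (about 200 mm³). Plasma and tumor taken at 6 and 24 h, three mice per time point. Tumors frozen, ground in liquid nitrogen, homogenized in water/acetonitrile 4:1, precipitated with cold acetonitrile; analysis by positive-ion MRM LC–MS/MS.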

[14] = Drug uptake in human VCaP cells xenografted in SCID mouse tumor tissue at 20 mg/kg, po single dose measured after 24 hrs by LC-MS/MS analysis; format: ADME, organism-based, Neoplasm; conditions: in vivo
Outline: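 Male CB17 SCID mice carried subcutaneous VCaP xenografts, implanted as 5 × 10⁶ cells in Matrigel, grown to about 200 mm³. Mice received a single oral gavage of 20 mg/kg in 100% PEG200. Tumors were collected at 6 and 24 h, three mice per time point, and frozen. They were homogenized in water/acetonitrile 4:1, protein-precipitated with cold acetonitrile, and assayed by LC-MS/MS (positive-ion MRM). Values are mean ± SD.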

[15] = Tmax in ICR mouse at 5 mg/kg, po measured up to 24 hrs by LC-MS/MS analysis; format: ADME, organism-based; conditions: in vivo; outline: as §4
[16] = molecular target: T1, Protein cereblon/Androgen receptor; experiment: Protac activity at CRBN/AR in human VCaP cells assessed as induction of AR degradation measured after 24 hrs by western blot analysis
Target sequence in this assay (P10275 whole entry): as the sequence (P10275 whole entry, looked up) above
Target sequence in this assay (Q96SW2 whole entry): as the sequence (Q96SW2 whole entry, looked up) above

[17] = Drug uptake in human VCaP cells xenografted in SCID mouse tumor tissue at 20 mg/kg, po single dose measured after 6 hrs by LC-MS/MS analysis; format: ADME, organism-based, Neoplasm; conditions: in vivo; outline: as §6
[18] = Plasma concentration in human VCaP cells xenografted in SCID mouse at 20 mg/kg, po single dose measured after 6 hrs by LC-MS/MS analysis; format: ADME, organism-based; outline: as §6
[19] = Tmax in ICR mouse at 3 mg/kg, po measured up to 24 hrs by LC-MS/MS analysis; format: ADME, organism-based; conditions: in vivo; outline: as §4
[20] = Oral bioavailability in ICR mouse at 3 mg/kg measured up to 24 hrs by LC-MS/MS analysis; format: ADME, organism-based; conditions: in vivo; outline: as §4
[21] = Half life in ICR mouse at 1 mg/kg, iv measured up to 24 hrs by LC-MS/MS analysis; format: ADME, organism-based; conditions: in vivo; outline: as §3
Mus musculus [22] = experiment: Reduction in AR protein level in tumor of human VCaP cells xenografted in SCID mouse at 20 mg/kg, po single dose measured after 6 hrs by Western blot analysis; format: functional, organism-based; outline: as §5

## CN1C(=O)CCC(N2C(=O)c3ccc(N4CCC(CN5CCN(c6ccc(C(=O)N[C@H]7C(C)(C)[C@H](Oc8ccc(C#N)c(Cl)c8)C7(C)C)cc6)CC5)CC4)cc3C2=O)C1=O (some centres undefined)
VCaP [1]
  IC50: 783 nM
LNCaP
  IC50: 237 nM

## CC1(C)[C@H](NC(=O)c2ccc(N3CCN(CCCNc4ccc5c(c4)C(=O)N(C4CCC(=O)NC4=O)C5=O)CC3)cc2)C(C)(C)[C@H]1Oc1ccc(C#N)c(Cl)c1 (some centres undefined)
[2]
  concentration at 3 h: 254 ng/mL
[3]
  Activity: 53%
[4]
  Activity: 54%
[5]
  concentration at 1 h: 267 ng/mL
[6]
  Activity: 37%
[7]
  concentration at 6 h: 96.9 ng/mL
[8]
  Activity: 22%

## CC1(C)[C@H](NC(=O)c2ccc(NCCCCCCNc3ccc4c(c3)C(=O)N(C3CCC(=O)NC3=O)C4=O)cc2)C(C)(C)[C@H]1Oc1ccc(C#N)c(Cl)c1 (some centres undefined)
[2]
  concentration at 3 h: 8 ng/mL
[3]
  Activity: 79%
[4]
  Activity: 77%
[5]
  concentration at 1 h: 16.9 ng/mL
[6]
  Activity: 85%
[7]
  concentration at 6 h: 1.6 ng/mL
[8]
  Activity: 69%

## CNC(=O)c1ccc(N2C(=S)N(c3ccc(C#N)c(C(F)(F)F)c3)C(=O)C2(C)C)cc1F [ENZALUTAMIDE]
VCaP [9]
  inhibition in vivo at 40 mg/kg: 39%

## CC1(C)[C@H](NC(=O)c2ccc(N3CCN(CC4CN(c5ccc6c(c5)C(=O)N(C5CCC(=O)NC5=O)C6=O)C4)CC3)cc2)C(C)(C)[C@H]1Oc1ccc(C#N)c(Cl)c1 (some centres undefined)
[10]
  t1/2: 17.8 h
[11]
  F: 75%
Mus musculus [12]
  Activity: Active
[13]
  concentration at 24 h: 1670 ng/mL
[14]
  Drug uptake: 1740 ng/g
[15]
  Tmax: 4 h
[16]
  EC50: 0.2 nM
[17]
  Drug uptake: 718 ng/g
[18]
  concentration at 6 h: 1360 ng/mL

## CC1(C)[C@H](NC(=O)c2ccc(NCCCCCNc3ccc4c(c3)C(=O)N(C3CCC(=O)NC3=O)C4=O)cc2)C(C)(C)[C@H]1Oc1ccc(C#N)c(Cl)c1 (some centres undefined)
[2]
  concentration at 3 h: 55.9 ng/mL
[3]
  Activity: 97%
[4]
  Activity: 89%
[5]
  concentration at 1 h: 111 ng/mL
[6]
  Activity: 84%
[7]
  concentration at 6 h: 2.9 ng/mL
[8]
  Activity: 49%

## CC1(C)[C@H](NC(=O)c2ccc(N3CCN(CCNc4ccc5c(c4)C(=O)N(C4CCC(=O)NC4=O)C5=O)CC3)cc2)C(C)(C)[C@H]1Oc1ccc(C#N)c(Cl)c1 (some centres undefined)
[2]
  concentration at 3 h: 919 ng/mL
[3]
  Activity: 76%
[4]
  Activity: 79%
[5]
  concentration at 1 h: 1240 ng/mL
[6]
  Activity: 83%
[7]
  concentration at 6 h: 604 ng/mL
[8]
  Activity: 58%

## CC1(C)[C@H](NC(=O)c2ccc(N3CCC(N4CCN(c5ccc6c(c5)C(=O)N(C5CCC(=O)NC5=O)C6=O)CC4)CC3)cc2)C(C)(C)[C@H]1Oc1ccc(C#N)c(Cl)c1 (some centres undefined)
[16]
  EC50: 0.1 nM
[19]
  Tmax: 6 h
[20]
  F: 24%
[21]
  t1/2: 21 h

## CC1(C)[C@H](NC(=O)c2ccc(N3CCC(CN4CCN(c5ccc6c(c5)C(=O)N(C5CCC(=O)NC5=O)C6=O)CC4)CC3)cc2)C(C)(C)[C@H]1Oc1ccc(C#N)c(Cl)c1 (some centres undefined)
[16]
  EC50: 0.4 nM
[19]
  Tmax: 4.7 h
[20]
  F: 33%
[21]
  t1/2: 25.5 h

## CC1(C)[C@H](NC(=O)c2ccc(N3CCN(C4CCN(c5ccc6c(c5)C(=O)N(C5CCC(=O)NC5=O)C6=O)CC4)CC3)cc2)C(C)(C)[C@H]1Oc1ccc(C#N)c(Cl)c1 (some centres undefined)
[11]
  F: 37%
Mus musculus [12]
  Activity: Active
[13]
  concentration at 24 h: 776 ng/mL
[14]
  Drug uptake: 685 ng/g
[15]
  Tmax: 4 h
[16]
  EC50: 0.8 nM
Mus musculus [22]
  Activity: Active
[17]
  Drug uptake: 315 ng/kg
[18]
  concentration at 6 h: 803 ng/mL

## CN1CCN(c2ccc(C(=O)N[C@H]3C(C)(C)[C@H](Oc4ccc(C#N)c(Cl)c4)C3(C)C)cc2)CC1
VCaP [1]
  IC50: 49 nM
LNCaP
  IC50: 81 nM
